Source: ChEMBL document CHEMBL1148220, “Antineoplastic agents. 529. Isolation and structure of nootkastatins 1 and 2 from the Alaskan yellow cedar Chamaecyparis nootkatensis” (2004)
Values after ≈ are worked out from the molar mass of the structure shown. Active and inactive are the calls of the source. No cut-off for these calls is given here.

How the values were obtained:
[1] = test system: Escherichia coli; assay: Antimicrobial activity against Escherichia coli ATCC 25922 at 64 ug/mL after 24 hrs by broth microdilution assay; type: functional, organism-based
[2] = test system: KM-20L2; assay: Cytotoxicity against human KM20L2 cells after 48 hrs by SRB assay; type: functional; settings: KM-20L2, 48 h
[3] = test system: MCF7; assay: Cytotoxicity against human MCF7 cells after 48 hrs by SRB assay; type: functional; settings: MCF7, 48 h
[4] = test system: DU-145; assay: Cytotoxicity against human DU145 cells after 48 hrs by SRB assay; type: functional; settings: DU-145, 48 h
[5] = test system: Enterobacter cloacae; assay: Antimicrobial activity against Enterobacter cloacae ATCC 13047 at 64 ug/mL after 24 hrs by broth microdilution assay; type: functional, organism-based
[6] = test system: Cryptococcus neoformans; assay: Antimicrobial activity against Cryptococcus neoformans ATCC 90122 after 24 hrs by broth microdilution assay; type: functional; settings: ATCC 90112, 24 h, in the assay text read “ATCC 90112” for “ATCC 90122”
Method in brief: (§1)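 Yeasts were tested by NCCLS broth microdilution. Compounds were dissolved in a small volume of sterile DMSO and diluted in the appropriate medium immediately before testing. MIC was the lowest concentration inhibiting all visible growth (optically clear). Assays were repeated on separate days.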

[7] = test system: SF-268; assay: Cytotoxicity against human SF268 cells after 48 hrs by SRB assay; type: functional; settings: SF-268, 48 h
[8] = test system: BXPC-3; assay: Cytotoxicity against human BxPC3 cells after 48 hrs by SRB assay; type: functional; settings: BXPC-3, 48 h
[9] = test system: Streptococcus pneumoniae; assay: Antimicrobial activity against Streptococcus pneumoniae ATCC 6303 after 24 hrs by broth microdilution assay; type: functional; settings: ATCC 6303, 24 h
Method in brief: (§2)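 Bacterial MICs were determined by NCCLS broth microdilution. Compounds were dissolved in a small volume of sterile DMSO and diluted in the appropriate medium just before testing. MIC was the lowest concentration giving no visible growth (optically clear). Assays were repeated on separate days.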

[10] = test system: Neisseria gonorrhoeae; assay: Antimicrobial activity against Neisseria gonorrhoeae ATCC 49226 at 64 ug/mL after 24 hrs by broth microdilution assay; type: functional; settings: ATCC 49226, 24 h
[11] = test system: Enterococcus faecalis; assay: Antimicrobial activity against Enterococcus faecalis ATCC 29212 after 24 hrs by broth microdilution assay; type: functional; settings: ATCC 29212, 24 h; method in brief: as §2
[12] = test system: Micrococcus luteus; assay: Antimicrobial activity against Micrococcus luteus Presque Isle 456 after 24 hrs by broth microdilution assay; type: functional; method in brief: as §2
[13] = test system: Candida albicans; assay: Antimicrobial activity against Candida albicans ATCC 90028 after 48 hrs by broth microdilution assay; type: functional; settings: ATCC 90028, 48 h; method in brief: as §1
[14] = test system: Staphylococcus aureus; assay: Antimicrobial activity against Staphylococcus aureus ATCC 29213 after 24 hrs by broth microdilution assay; type: functional; settings: ATCC 29213, 24 h; method in brief: as §2
[15] = test system: P388; assay: Cytotoxicity against mouse P388 cells; type: functional; settings: read-out: ED50 (the source's name)
[16] = test system: Stenotrophomonas maltophilia; assay: Antimicrobial activity against Stenotrophomonas maltophilia ATCC 13637 at 64 ug/mL after 24 hrs by broth microdilution assay; type: functional, organism-based
[17] = test system: NCI-H460; assay: Cytotoxicity against human NCI-H460 cells after 48 hrs by SRB assay; type: functional; settings: NCI-H460, 48 h
[18] = test system: Candida albicans; assay: Antimicrobial activity against Candida albicans ATCC 90028 after 48 hrs by broth microdilution assay in presence of 25% human serum; type: functional; settings: ATCC 90028, 48 h
Method in brief: (§3)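 For yeasts, NCCLS broth microdilution was run in medium supplemented with 25% heat-inactivated, filter-sterilized normal human serum. Compounds were reconstituted in sterile DMSO and diluted in medium just before the assay. MIC was the lowest concentration giving optically clear wells.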

[19] = test system: Streptococcus pneumoniae; assay: Antimicrobial activity against Streptococcus pneumoniae ATCC 6303 after 24 hrs by broth microdilution assay in presence of 25% human serum; type: functional; settings: ATCC 6303, 24 h
Method in brief: (§4)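 Bacteria were tested by NCCLS broth microdilution in medium containing 25% heat-inactivated, filter-sterilized normal human serum. Compounds were dissolved in sterile DMSO and diluted in medium immediately before use. MIC was the lowest concentration with no visible growth (optically clear). Assays were repeated on separate days.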

[20] = test system: Enterococcus faecium; assay: Antimicrobial activity against vancomycin-resistant Enterococcus faecium after 24 hrs by broth microdilution assay in presence of 25% human serum; type: functional
Method in brief: as §4, with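 “Bacterial” for “Bacteria were tested by”, “microdilution run” for “microdilution”, “with” for “containing”, “taken up” for “dissolved”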

[21] = test system: Streptococcus pyogenes; assay: Antimicrobial activity against penicillin-resistant Streptococcus pyogenes after 24 hrs by broth microdilution assay in presence of 25% human serum; type: functional
Method in brief: as §4, with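 “Bacterial” for “Bacteria were tested by”, “microdilution run” for “microdilution”, “with” for “containing”, “taken up” for “dissolved”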

[22] = test system: Enterococcus faecalis; assay: Antimicrobial activity against Enterococcus faecalis ATCC 29212 after 24 hrs by broth microdilution assay in presence of 25% human serum; type: functional; settings: ATCC 29212, 24 h; method in brief: as §4
[23] = test system: Staphylococcus aureus; assay: Antimicrobial activity against methicillin-resistant Staphylococcus aureus after 24 hrs by broth microdilution assay in presence of 25% human serum; type: functional
Method in brief: as §4, with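 “Bacterial” for “Bacteria were tested by”, “microdilution run” for “microdilution”, “with” for “containing”, “taken up” for “dissolved”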

[24] = test system: Rhodococcus sp.; assay: Antimicrobial activity against Rhodococcus sp. after 24 hrs by broth microdilution assay in presence of 25% human serum; type: functional; settings: Rhodococcus sp. (in: high G+C Gram-positive bacteria); method in brief: as §4
[25] = test system: Cryptococcus neoformans; assay: Antimicrobial activity against fluconazole-resistant Cryptococcus neoformans after 48 hrs by broth microdilution assay in presence of 25% human serum; type: functional
[26] = test system: Nakaseomyces glabratus; assay: Antimicrobial activity against Candida glabrata after 48 hrs by broth microdilution assay in presence of 25% human serum; type: functional; method in brief: as §3
[27] = test system: Escherichia coli; assay: Antimicrobial activity against Escherichia coli ATCC 25922 after 24 hrs by broth microdilution assay in presence of 25% human serum; type: functional; settings: ATCC 25922, 24 h; method in brief: as §4
[28] = test system: Candida albicans; assay: Antimicrobial activity against Candida albicans ATCC 90028 at 64 ug/mL after 48 hrs by broth microdilution assay; type: functional, organism-based
[29] = test system: Streptococcus pneumoniae; assay: Antimicrobial activity against penicillin-resistant Streptococcus pneumoniae after 24 hrs by broth microdilution assay in presence of 25% human serum; type: functional
Method in brief: as §4, with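 “Bacterial” for “Bacteria were tested by”, “microdilution run” for “microdilution”, “with” for “containing”, “taken up” for “dissolved”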

[30] = test system: Cryptococcus neoformans; assay: Antimicrobial activity against Cryptococcus neoformans ATCC 90122 after 24 hrs by broth microdilution assay in presence of 25% human serum; type: functional; settings: ATCC 90112, 24 h, in the assay text read “ATCC 90112” for “ATCC 90122”; method in brief: as §3
[31] = test system: Staphylococcus epidermidis; assay: Antimicrobial activity against Staphylococcus epidermidis ATCC 49461 after 24 hrs by broth microdilution assay in presence of 25% human serum; type: functional; settings: ATCC 49461, 24 h; method in brief: as §4
[32] = test system: Stenotrophomonas maltophilia; assay: Antimicrobial activity against Stenotrophomonas maltophilia ATCC 13637 after 24 hrs by broth microdilution assay in presence of 25% human serum; type: functional; settings: ATCC 13637, 24 h; method in brief: as §4
[33] = test system: Staphylococcus aureus; assay: Antimicrobial activity against Staphylococcus aureus ATCC 29213 after 24 hrs by broth microdilution assay in presence of 25% human serum; type: functional; settings: ATCC 29213, 24 h; method in brief: as §4
[34] = test system: Micrococcus luteus; assay: Antimicrobial activity against Micrococcus luteus Presque Isle 456 after 24 hrs by broth microdilution assay in presence of 25% human serum; type: functional; method in brief: as §4
[35] = test system: Neisseria gonorrhoeae; assay: Antimicrobial activity against Neisseria gonorrhoeae ATCC 49226 after 24 hrs by broth microdilution assay in presence of 25% human serum; type: functional; settings: ATCC 49226, 24 h; method in brief: as §4
[36] = test system: Enterobacter cloacae; assay: Antimicrobial activity against Enterobacter cloacae ATCC 13047 after 24 hrs by broth microdilution assay in presence of 25% human serum; type: functional; settings: ATCC 13047, 24 h; method in brief: as §4

CC(C)c1c(O)ccc2c1[C@H](O)C[C@H]1C(C)(C)CCC[C@]21C
Activity [1]: inactive
GI50 [2]: 2.3 µg/mL (≈ 7.6 µM)
GI50 [3]: 2.1 µg/mL (≈ 6.94 µM)
GI50 [4]: 2.6 µg/mL (≈ 8.6 µM)
Activity [5]: inactive
MIC [6]: 16 µg/mL (≈ 52.9 µM)
GI50 [7]: 2.3 µg/mL (≈ 7.6 µM)
GI50 [8]: 1.8 µg/mL (≈ 5.95 µM)
MIC [9]: 16 µg/mL (≈ 52.9 µM)
MIC [10]: 8 µg/mL (≈ 26.4 µM)
MIC [11]: 16 µg/mL (≈ 52.9 µM)
MIC [12]: 8 µg/mL (≈ 26.4 µM)
MIC [13]: 64 µg/mL (≈ 212 µM)
MIC [14]: 16 µg/mL (≈ 52.9 µM)
EC50 [15]: 1.7 µg/mL (≈ 5.62 µM)
Activity [16]: inactive
GI50 [17]: 1.8 µg/mL (≈ 5.95 µM)

CC(C)O[C@@H]1C[C@H]2C(C)(C)CCC[C@]2(C)c2ccc(O)c(C(C)C)c2O1 [NOOTKASTATIN 2]
MIC [18]: > 64 µg/mL
MIC [19]: > 64 µg/mL
Activity [1]: inactive
GI50 [2]: 2.4 µg/mL (≈ 6.66 µM)
GI50 [3]: 2.3 µg/mL (≈ 6.38 µM)
MIC [20]: > 64 µg/mL
GI50 [4]: 2.2 µg/mL (≈ 6.1 µM)
MIC [21]: > 64 µg/mL
MIC [22]: > 64 µg/mL
Activity [5]: inactive
MIC [6]: 64 µg/mL (≈ 178 µM)
GI50 [7]: 2 µg/mL (≈ 5.55 µM)
GI50 [8]: 1.8 µg/mL (≈ 4.99 µM)
MIC [23]: > 64 µg/mL
MIC [24]: > 64 µg/mL
MIC [25]: > 64 µg/mL
MIC [26]: > 64 µg/mL
MIC [27]: > 64 µg/mL
MBC [9]: 64 µg/mL (≈ 178 µM)
MIC [9]: 64 µg/mL (≈ 178 µM)
Activity [28]: inactive
MBC [10]: 2 µg/mL (≈ 5.55 µM)
MIC [10]: 2 µg/mL (≈ 5.55 µM)
MIC [29]: > 64 µg/mL
MIC [30]: > 64 µg/mL
MIC [31]: > 64 µg/mL
MBC [11]: 32 µg/mL (≈ 88.8 µM)
MIC [11]: 2 µg/mL (≈ 5.55 µM)
MBC [12]: 16 µg/mL (≈ 44.4 µM)
MIC [12]: 1 µg/mL (≈ 2.77 µM)
MIC [32]: > 64 µg/mL
MIC [33]: > 64 µg/mL
MIC [34]: > 64 µg/mL
MBC [14]: 8 µg/mL (≈ 22.2 µM)
MIC [14]: 4 µg/mL (≈ 11.1 µM)
EC50 [15]: 5.8 µg/mL (≈ 16.1 µM)
Activity [16]: inactive
GI50 [17]: 2 µg/mL (≈ 5.55 µM)
MIC [35]: > 64 µg/mL
MIC [36]: > 64 µg/mL
